What is called IC50 is the midpoint of a concentration-inhibition curve. By mortality is commonly meant the share of the test organisms that died. The term EC50 denotes the concentration at which the effect is half-maximal.

We go through eight compounds from ChEMBL document CHEMBL5143675, “Attenuating the Streptococcus pneumoniae Competence Regulon Using Urea-Bridged Cyclic Dominant-Negative Competence-Stimulating Peptide Analogs” (J Med Chem, 2022).

A short description of series [1]: Antagonist activity against Streptococcus pneumoniae D39-pcomX-lacZ strain expressing ComD1 receptor assessed as inhibition of ComD1 receptor activity by beta-galactosidase reporter gene assay. The method in brief: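 Reporter strains (pcomX::lacZ) grown on THY agar with 5% horse serum and 4 μg/mL chloramphenicol at 37 °C, 5% CO2; overnight THY broth culture diluted (1:50 D39, 1:10 TIGR4) and grown to early exponential phase (OD600 0.30–0.35 D39; 0.20–0.25 TIGR4). Primary screen at 10,000 nM peptide; EC50/IC50 from dose-response over a concentration range, three independent experiments, 95% confidence interval.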
(In general: A reporter such as luciferase makes a cellular process visible.)

The nature of series [2]: Antagonist activity against Streptococcus pneumoniae TIGR4-pcomX-lacZ strain expressing ComD2 receptor assessed as inhibition of ComD2 receptor activity by beta-galactosidase reporter gene assay. The procedure, abridged: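 TIGR4 pcomX::lacZ reporter grown on THY plates with 5% horse serum and 4 μg/mL chloramphenicol (8–9 h, 37 °C, 5% CO2). 2–3 colonies were grown overnight (15 h) in THY with chloramphenicol, diluted 1:10, and grown 3–4 h to OD600 0.20–0.25. Peptides were tested as competitive inhibitors against native CSP2. […] Three independent experiments.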

The nature of series [3]: Toxicity in Streptococcus pneumoniae D39 infected CD-1 mouse model assessed as mortality at 4 mg/kg,iv measured after 120 hrs post infection. Particulars: in vivo. Format: organism-based. The procedure, abridged:
(§1)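 Seven-week-old CD-1 mice, male and female, n=15 per cohort, isoflurane-anaesthetized, infected intranasally with D39 (4.5×10^6 CFU) or TIGR4 (1.07×10^6 CFU). Treated retro-orbitally i.v. with 4 mg/kg or PBS vehicle at 2 and 24 hpi; mortality monitored for 120 hpi.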

The nature of series [4]: Toxicity in CD-1 mouse assessed as appearance of lesions in lung at 4 mg/kg, ip administered daily for 6 days by H and E staining based assay. Format: organism-based. The settings on record: in vivo, 144 h, time 6 day.
A short description of series [5]: Toxicity in CD-1 mouse assessed as appearance of lesions in spleen at 4 mg/kg, ip administered daily for 6 days by H and E staining based assay. Format: organism-based. Particulars: in vivo, 144 h, time 6 day.
Series [6] is described as follows: Toxicity in CD-1 mouse assessed as appearance of lesions in liver at 4 mg/kg, ip administered daily for 6 days by H and E staining based assay. Particulars: in vivo, 144 h, time 6 day. Format: organism-based.
Series [7] can be described thus: Toxicity in CD-1 mouse assessed as increase in body weight at 4 mg/kg, ip administered daily for 6 days. Format: organism-based. Particulars: in vivo, 144 h, time 6 day.
The nature of series [8]: Toxicity in CD-1 mouse assessed as appearance of lesions in kidney at 4 mg/kg, ip administered daily for 6 days by H and E staining based assay. Format: organism-based. Particulars: in vivo, 144 h, time 6 day.
In series [9] the test system is Streptococcus pneumoniae. Nature of the series: Antagonist activity against CSP1-mediated pneumolysin release in Streptococcus pneumoniae D39 assessed as inhibition of autolytic release of pneumolysin at 46 to 368 nM in presence of CSP1 by Western blot analysis. The settings on record: filed as antagonist, dose 46-368 nM. (In general: Immunoblotting shows a protein as a band on a membrane.)

Series [10] has as its system Streptococcus pneumoniae. Briefly: Antibacterial activity against erythromycin-resistant Streptococcus pneumoniae D39 infected in CD-1 mouse assessed as reduction in bacterial burden in mouse lung at 4 mg/kg,iv measured after 48 hrs post infection. Format: functional, organism-based. The method in brief:
(§2)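 Seven-week-old CD-1 mice, male and female, n=10 per cohort, inoculated intranasally with a 1:1 mix of D39-rplL-ErmR and TIGR4-rplL-KanR (2.5×10^6 CFU each). Treated retro-orbitally i.v. with 4 mg/kg or PBS vehicle at 2 and 24 hpi; euthanized at 48 hpi. Lung and spleen homogenates were plated on THY with erythromycin (250 ng/mL) for D39 or […] for TIGR4.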

Series [11] concerns Erythrocyte. Nature of the series: Hemolytic activity against sheep RBC assessed as hemolysis using compound treated Streptococcus pneumoniae D39 cultured PLY supernatant at 46 to 368 nM incubated for 30 mins. Format: toxicity, cell-based, Ovis aries. Particulars: 0.5 h, 0.368 µM, dose 46-368 nM. The procedure, abridged: (§3)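 Supernatants: centrifuged, 0.22 μm filtered, concentrated 50x, serially two-fold diluted, 10 mM DTT for 15 min at room temperature. Then mixed with 2% sheep RBC for 30 min at 37 °C; A541 of cleared supernatant read. HU = highest dilution giving 50% lysis. Triplicate.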

For series [12], the system named is Streptococcus pneumoniae. Nature of the series: Antibacterial activity against erythromycin-resistant Streptococcus pneumoniae D39 infected in CD-1 mouse assessed as reduction in bacterial burden in mouse spleen at 4 mg/kg,iv measured after 48 hrs post infection. Format: functional, organism-based. The method in brief:
as §2

Series [13] can be described thus: Toxicity in CD-1 mouse assessed as appearance of lesions in heart at 4 mg/kg, ip administered daily for 6 days by H and E staining based assay. Particulars: in vivo, 144 h, time 6 day. Format: organism-based.
Series [14] concerns Erythrocyte. Briefly: Hemolytic activity against sheep RBC assessed as hemolysis using compound treated Streptococcus pneumoniae TIGR4 cultured PLY supernatant at 46 to 368 nM incubated for 30 mins. Format: toxicity, cell-based, Ovis aries. Particulars: 0.5 h, 0.368 µM, dose 46-368 nM. The procedure, abridged:
as §3

Series [15] can be described thus: Toxicity in Streptococcus pneumoniae TIGR4 infected CD-1 mouse model assessed as mortality at 4 mg/kg,iv measured after 72 hrs post. The settings on record: in vivo. Format: organism-based. The method in brief: as §1
A short description of series [16]: Stability of the compound in CD-1 mouse assessed as drug degradation at 50 ug, iv by IVIS spectrum in vivo imaging analysis. Format: ADME, organism-based. The settings on record: dose 50 µg. The method in brief:
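Seven-week-old CD-1 mice (cohorts of 4–5) given Cy7.5-labelled peptide (50 μg/mouse) by retro-orbital i.v. injection, anaesthetized with 3% isoflurane and imaged by IVIS SpectrumCT fluorescence imaging.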

Series [17] is described as follows: Agonist activity against Streptococcus pneumoniae TIGR4-pcomX-lacZ strain expressing ComD2 receptor assessed as activation of ComD2 receptor activity by beta-galactosidase reporter gene assay. The procedure, abridged: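 Reporter strains (pcomX::lacZ) grown on THY agar with 5% horse serum and 4 μg/mL chloramphenicol at 37 °C, 5% CO2; overnight THY broth culture diluted (1:50 D39, 1:10 TIGR4) and grown to early exponential phase (OD600 0.30–0.35 D39; 0.20–0.25 TIGR4).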

The source made the active and inactive calls. The rule behind the calls is not given here. *1 amine or outer side, *2 acyl side, *3 side chain or, on linkers, in order; H or OH if unused. Where a SMILES comes first, the peptide text is derived from it. Bridges are numbered along the chain shown (N, C = ends). [ ]: non-standard residue; d: D form. Orn = NCCC[C@H](N)C(=O)O; Dab = NCC[C@H](N)C(=O)O; Dap = NC[C@H](N)C(=O)O; CO = O=C([*:1])[*:2] Some results are limits rather than exact numbers.

Consider `CC[C@H](C)[C@H](NC(=O)[C@H](Cc1ccccc1)NC(=O)[C@H](CC(=O)O)NC(=O)[C@H](CCCNC(=N)N)NC(=O)[C@H](Cc1ccccc1)NC(=O)[C@H](Cc1ccccc1)NC(=O)[C@H](CCCCN)NC(=O)[C@H](CO)NC(=O)[C@H](CC(C)C)NC(=O)[C@H](CCCNC(=N)N)NC(=O)[C@H](CCSC)NC(=O)[C@H](C)N)C(=O)N[C@@H](CC(C)C)C(=O)N[C@@H](CCC(N)=O)C(=O)N[C@@H](CCCNC(=N)N)C(=O)N[C@@H](CCCCN)C(=O)N[C@@H](CCCCN)C(=O)O`, for which, in [1], the IC50 is 85.7 nM.
Same read-out and setting: to H-AMRLSKFFRKFILQRKK-OH belongs 217 nM.
For the compound `CC[C@H](C)[C@H](NC(=O)[C@H](Cc1ccccc1)NC(=O)[C@H](CCCCN)NC(=O)[C@H](CCCNC(=N)N)NC(=O)[C@H](Cc1ccccc1)NC(=O)[C@H](Cc1ccccc1)NC(=O)[C@H](CCN)NC(=O)[C@H](CO)NC(=O)[C@H](CC(C)C)NC(=O)[C@H](CCCNC(=N)N)NC(=O)[C@H](CCSC)NC(=O)[C@H](C)N)C(=O)N[C@@H](CC(C)C)C(=O)N[C@@H](CCC(N)=O)C(=O)N[C@@H](CCCNC(=N)N)C(=O)N[C@@H](CCCCN)C(=O)N[C@@H](CCCCN)C(=O)O` (H-AMRLS[Dab]FFRKFILQRKK-OH), the results for the IC50 in [1] and in series [2] were 784 nM and greater than 1000 nM, respectively.
For `CC[C@H](C)[C@H](NC(=O)[C@H](Cc1ccccc1)NC(=O)[C@@H]1CCNC(=O)NCC[C@H](NC(=O)[C@H](CO)NC(=O)[C@H](CC(C)C)NC(=O)[C@H](CCCNC(=N)N)NC(=O)[C@H](CCSC)NC(=O)[C@H](C)N)C(=O)N[C@@H](Cc2ccccc2)C(=O)N[C@@H](Cc2ccccc2)C(=O)N[C@@H](CCCNC(=N)N)C(=O)N1)C(=O)N[C@@H](CC(C)C)C(=O)N[C@@H](CCC(N)=O)C(=O)N[C@@H](CCCNC(=N)N)C(=O)N[C@@H](CCCCN)C(=O)N[C@@H](CCCCN)C(=O)O` (H-AMRLS[Dab]FFR[Dab]FILQRKK-OH; linker 6-10 via CO), the Activity entry in series [3], in series [4], in series [5], in series [6], in series [7] and in [8] was “Non-Toxic” in each case. Moreover, the figures for the Activity result (in the series on Erythrocyte [11]; in series [13]; in the series on Erythrocyte [14]) were “Non-Toxic”, “Non-Toxic” and “Toxic”, respectively. Also, the outcome with Streptococcus pneumoniae [9], in the series on Streptococcus pneumoniae [10] and with Streptococcus pneumoniae [12] was Active. Besides, the mortality at 72 h in series [15] stood at 50%.
As to `CC[C@H](C)[C@H](NC(=O)[C@H](Cc1ccccc1)NC(=O)[C@H](CC(=O)O)NC(=O)[C@H](CCCNC(=N)N)NC(=O)[C@H](Cc1ccccc1)NC(=O)[C@H](Cc1ccccc1)NC(=O)[C@H](CCCCN)NC(=O)[C@H](CO)NC(=O)[C@H](CC(C)C)NC(=O)[C@H](CCCNC(=N)N)NC(=O)[C@H](CCSC)NC(=O)[C@H](CCC(=O)O)NC(=O)CCCCC[N+]1=C(/C=C/C2=CC(=C/C=C3\N(C)c4ccc5ccccc5c4C3(C)C)/CCC2)C(C)(C)c2ccc3ccccc3c21)C(=O)N[C@@H](CC(C)C)C(=O)N[C@@H](CCC(N)=O)C(=O)N[C@@H](CCCNC(=N)N)C(=O)N[C@@H](CCCCN)C(=O)N[C@@H](CCCCN)C(=O)O`, the Drug degradation in [16] came to 36 h.
With `CC[C@H](C)[C@H](NC(=O)[C@H](Cc1ccccc1)NC(=O)[C@H](CCCCN)NC(=O)[C@H](CCCNC(=N)N)NC(=O)[C@H](Cc1ccccc1)NC(=O)[C@H](Cc1ccccc1)NC(=O)[C@H](CN)NC(=O)[C@H](CO)NC(=O)[C@H](CC(C)C)NC(=O)[C@H](CCCNC(=N)N)NC(=O)[C@H](CCSC)NC(=O)[C@H](C)N)C(=O)N[C@@H](CC(C)C)C(=O)N[C@@H](CCC(N)=O)C(=O)N[C@@H](CCCNC(=N)N)C(=O)N[C@@H](CCCCN)C(=O)N[C@@H](CCCCN)C(=O)O` (H-AMRLS[Dap]FFRKFILQRKK-OH), the IC50 in series [1] turned out to be 454 nM. In series [17], the EC50 turned out to be 39.5 nM.
Regarding H-EMRISRIILDFLFLRKK-OH, the EC50 in [17] is 50.7 nM.
For the compound `CC[C@H](C)[C@H](NC(=O)[C@H](Cc1ccccc1)NC(=O)[C@H](CCCCN)NC(=O)[C@H](CCCNC(=N)N)NC(=O)[C@H](Cc1ccccc1)NC(=O)[C@H](Cc1ccccc1)NC(=O)[C@H](CCCN)NC(=O)[C@H](CO)NC(=O)[C@H](CC(C)C)NC(=O)[C@H](CCCNC(=N)N)NC(=O)[C@H](CCSC)NC(=O)[C@H](C)N)C(=O)N[C@@H](CC(C)C)C(=O)N[C@@H](CCC(N)=O)C(=O)N[C@@H](CCCNC(=N)N)C(=O)N[C@@H](CCCCN)C(=O)N[C@@H](CCCCN)C(=O)O` (H-AMRLS[Orn]FFRKFILQRKK-OH), the IC50 in series [1] is 339 nM; in [2], greater than 1000 nM.
